Data: publication PMC8710994 (Redox Biology, 2021)

Columns and labels:
[1] = test system: APAP-induced acute liver injury; assay: APAP-induced acute liver injury in mice; type: in vivo, C57BL/6 male mice
[2] = MTT cytotoxicity assay, LO2; type: cell-based, human; details: human, LO2 cells
Nrf2 [3] = biological target: T1, Nrf2 (Homo sapiens, UniProt Q16236); assay: Cellular thermal shift assay; type: cell-based; details: 1 at 5.0 μM, LO2 cell lysates
T1 sequence (Q16236 1-605): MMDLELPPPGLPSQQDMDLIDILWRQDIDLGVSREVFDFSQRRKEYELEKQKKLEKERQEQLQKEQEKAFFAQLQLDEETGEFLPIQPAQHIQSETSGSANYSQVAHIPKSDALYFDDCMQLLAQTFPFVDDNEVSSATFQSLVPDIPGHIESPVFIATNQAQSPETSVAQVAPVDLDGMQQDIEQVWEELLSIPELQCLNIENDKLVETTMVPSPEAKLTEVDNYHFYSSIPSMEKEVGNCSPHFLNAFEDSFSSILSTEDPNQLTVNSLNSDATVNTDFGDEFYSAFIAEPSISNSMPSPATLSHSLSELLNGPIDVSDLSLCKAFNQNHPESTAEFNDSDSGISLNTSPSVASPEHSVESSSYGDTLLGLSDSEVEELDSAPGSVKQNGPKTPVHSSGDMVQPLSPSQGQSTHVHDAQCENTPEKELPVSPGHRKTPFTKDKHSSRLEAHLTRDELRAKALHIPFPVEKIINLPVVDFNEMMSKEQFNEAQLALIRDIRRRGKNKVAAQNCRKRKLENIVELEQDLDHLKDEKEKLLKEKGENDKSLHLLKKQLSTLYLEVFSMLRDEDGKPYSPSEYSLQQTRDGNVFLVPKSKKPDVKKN

Keap1–Nrf2 interaction [4] = biological target: T2, Keap1–Nrf2 interaction (Homo sapiens, UniProt Q14145); assay: Fluorescence polarization; details: read-out: Keap1–Nrf2 binding inhibition IC50; FP assay
T2 sequence (Q14145 whole entry): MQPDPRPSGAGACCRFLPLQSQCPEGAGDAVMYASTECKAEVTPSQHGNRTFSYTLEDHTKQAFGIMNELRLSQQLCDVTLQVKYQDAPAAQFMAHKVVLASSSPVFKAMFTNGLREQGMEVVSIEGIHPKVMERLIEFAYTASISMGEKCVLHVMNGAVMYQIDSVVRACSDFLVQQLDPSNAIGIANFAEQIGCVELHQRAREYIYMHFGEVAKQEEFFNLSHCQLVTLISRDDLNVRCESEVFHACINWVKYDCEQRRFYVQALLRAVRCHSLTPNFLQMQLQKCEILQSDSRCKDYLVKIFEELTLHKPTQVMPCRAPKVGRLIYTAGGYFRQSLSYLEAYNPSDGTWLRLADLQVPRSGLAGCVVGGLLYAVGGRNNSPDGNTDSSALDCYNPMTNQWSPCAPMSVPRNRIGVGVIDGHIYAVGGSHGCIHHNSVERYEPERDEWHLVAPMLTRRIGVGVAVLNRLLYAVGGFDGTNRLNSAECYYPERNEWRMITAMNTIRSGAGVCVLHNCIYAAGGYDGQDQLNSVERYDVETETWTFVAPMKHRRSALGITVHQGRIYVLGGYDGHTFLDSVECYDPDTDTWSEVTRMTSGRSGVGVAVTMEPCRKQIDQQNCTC

Nrf2 [5] = biological target: T1, Nrf2; assay: Isothermal titration calorimetry with recombinant Nrf2; type: binding; details: 200 μM of 1 titrated into Nrf2 (20 μM)
LO2 cells [6] = assay: Cellular uptake in LO2 cells by ICP-MS; type: in vitro ADME, human; details: 5 μM
Outline: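 LO2 cells were incubated with test compound at 5 μM for varying times. Iridium was then quantified by ICP-MS in whole cells and in separated nuclear and cytoplasmic fractions. Three independent experiments were run, shown as mean ± standard deviation; one-way ANOVA with Tukey's test.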

LO2 cells [7] = assay: Cytoprotection against APAP-induced cytotoxicity in LO2 cells; type: cell-based, human
LO2 cells [8] = assay: MTT cytotoxicity assay, LO2; type: cell-based, human; details: read-out: cytotoxicity IC50; LO2, MTT, 48 h
[9] = Stability by UV-Vis and 1H NMR over 7 days; type: physicochemical; details: 4:1 acetonitrile/aqueous medium, seven days
proteasome = assay: Proteasome activity fluorometric assay kit; type: cell-based, human; details: 5 μM, 8 h
Outline: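 LO2 cells were treated 8 h with test compound (5 μM). Proteasome activity was then measured with a commercial fluorometric kit, with MG132 as positive control.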

[10] = Pharmacokinetic profile in mouse plasma by ICP-MS; type: in vivo; details: mice
Outline: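 After an overnight fast, C57BL/6J mice received test compound at 5.0 mg kg−1 i.p. Blood was collected into EDTA-2Na at 0, 0.5, 1, 2, 6, 12, 24 and 48 h. Plasma iridium was quantified by ICP-MS, n = 4, shown as mean ± SD.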

Keap1 [11] = biological target: T3, Keap1 (Homo sapiens, UniProt Q14145); assay: Cellular thermal shift assay; type: cell-based; details: 1 at 5.0 μM, LO2 cell lysates
T3 sequence (Q14145 whole entry): as above
Outline: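 LO2 lysate from 2 × 10^6 cells was diluted in PBS and split into equal aliquots. Aliquots were treated with test compound (5.0 μM) or DMSO for 30 min at room temperature, then heated individually across a temperature series. They were centrifuged, and supernatants were run on SDS-PAGE and immunoblotted for Keap1.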

HO-1 and NQO1 = HO-1 and NQO1 levels in LO2 cells by Western blotting; type: cell-based, human
mice = assay: Toxicity evaluation and organ distribution in mice; type: in vivo
Outline: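 Mice received test compound at 2.5 or 5.0 mg kg−1 i.p.; body and organ weights were recorded after 6 h. Organ index = organ wet weight/body weight × 100%; the figure legend reports indexes at 12 h, n = 5. About 100 mg tissue was ground in liquid nitrogen, nitric-acid digested, and analysed for iridium by ICP-MS. Organs were fixed 24 h, sectioned at 4 μm, and H&E stained.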

Nrf2 [12] = assay: Nrf2 nuclear translocation in LO2 cells; type: cell-based, human; details: after 1 h
LO2 cells [13] = assay: ROS detection; type: cell-based, human; details: 5 μM, 8 h
Outline: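 LO2 cells were treated with H2O2 (800 μM, 3 h) and test compound (5 μM, 8 h). Cells were labelled with 5 μM H2DCF-DA in serum-free DMEM at 37 °C for 30 min, washed, and imaged by confocal microscopy at excitation 488 nm, emission 525 nm.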

Keap1 [14] = biological target: T3, Keap1; assay: Isothermal titration calorimetry with recombinant Keap1; type: binding
Outline: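 Human His6-Keap1 was expressed in E. coli BL21(DE3) (1 mM IPTG, 37 °C, 4 h) and purified on a His column. Protein and test compound were dialysed into 20 mM Bis-Tris, 150 mM NaCl, 2 mM DTT. Compound (200 μM) was titrated into protein (20 μM) in 19 × 2 μL injections, 150 s apart, at 25 °C and 750 rpm. Control titrations were included; data were fitted with a composite model.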

LO2 cells [15] = assay: Mitochondrial membrane potential by rhodamine 123 staining in LO2 cells; type: cell-based, human; details: 5 μM, 8 h
Outline: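 LO2 cells were attached overnight, then treated 8 h with test compound (5 μM). CCCP (10 μM, 1 h) was the positive control. Cells were stained with rhodamine 123 (5 μg/mL, 30 min) for fluorescence microscopy. For quantitation, washed cells at 1.0 × 10^5 cells/mL were stained at 37 °C in the dark for 30 min and read by spectrofluorometer at excitation 505 nm, emission 534 nm.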

Keap1 and Nrf2 binding = Keap1 and Nrf2 binding (Homo sapiens, UniProt Q14145); assay: Competitive assay; details: competitive inhibitor, double-reciprocal plot
Chain of Keap1 and Nrf2 binding (Q14145 whole entry): as above
Outline: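 Fluorescence polarisation kit assay. Diluted Keap1 ([…]) was combined with Nrf2 peptide (1 μM stock), BSA and test compound in kit buffer. The mix was incubated 0.5 h at ambient temperature and read at excitation 485 nm, emission 535 nm. For the competitive format, wells held […] Nrf2 with test compound at several concentrations.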

Keap1–Nrf2 interaction [16] = biological target: T2, Keap1–Nrf2 interaction; assay: Co-immunoprecipitation of Keap1 and Nrf2 in LO2 cells; type: cell-based; details: 5.0 μM, 8 h
[17] = 1 at 5.0 mg kg−1, 6 h after APAP challenge

With `CC(=O)Nc1ccc(O)cc1` [APAP, Acetaminophen, reference compound] the “serum ALT, maximum level” value ([1]; 12 h after APAP challenge) was 3334.98 U/L, the “serum AST, maximum level” value ([1]; 12 h after APAP challenge) was 2002.31 U/L and the “serum ALT” value ([1]; 48 h after APAP challenge) was 608.41 U/L. For the same molecule, the “serum AST” value ([1]; 48 h after APAP challenge) was 488.20 U/L, the “increase in serum ALT compared with the control group” value ([1]; APAP 400 mg kg−1) was 188 fold and the “increase in serum AST compared with the control group” value ([1]; APAP 400 mg kg−1) was 216 fold. For the same molecule, the “percentage of necrotic liver areas” value ([1]; APAP 400 mg kg−1 i.p. alone (model group)) was 21.01%.

With `Clc1cc(-c2ccccc2)nc2ccccc12` [Ligand 7, 4-chloro-2-phenylquinoline] the IC50 at 48 h [2] was > 100 µM.

For `Cc1ccc2ccc3ccc(C)nc3c2n1` [Ligand 8, 2,9-dimethyl-1,10-phenanthroline], the IC50 at 48 h [2] was > 100 µM.

With “[Ir (clpq)2 (2,9-dmphen)](PF6) [Complex 1]” the “shift of Nrf2 melting curve” value (Nrf2 [3]) was “no significant shift”, the IC50 (Keap1–Nrf2 interaction [4]) was 1090 nM and the “binding to Nrf2 by ITC” value (Nrf2 [5]) was “no binding was observed”. For the same molecule, the “cellular permeability (iridium levels in nucleus and cytoplasm)” value (LO2 cells [6]) was “good cellular permeability”, the “cell viability of LO2 cells after treatment with APAP” value (LO2 cells [7]) was “dose-dependent restoration of cell viability” and the IC50 (LO2 cells [8]) was 48 µM. For the same molecule, the stability [9] was “good stability”, the “effect on proteasomal inhibition” value (proteasome) was “no significant effect” and the elimination half-life ([10]; 5 mg kg−1 i.p.) was 12 h. For the same molecule, the “maximum mean peak area in plasma (Cmax)” value ([10]; 5.0 mg kg−1 i.p.) was 13.70 µg/mL, the Cmax ([10]; read-out: maximum mean peak area in plasma (Cmax), 5.0 mg kg−1 i.p.) was 13.4 µM and the “shift of Keap1 melting curve” value (Keap1 [11]) was “ca. 6 °C”. The “levels of HO-1 and NQO1” value (HO-1 and NQO1; 6 h treatment) was “increased”, the “increase of HO-1 and NQO1 levels in Keap1 knockdown cells versus control cells” value (HO-1 and NQO1; Keap1 siRNA) was “less effective” and the “increase of HO-1 and NQO1 levels after Nrf2 knockdown” value (HO-1 and NQO1; Nrf2 siRNA) was “muted”. For the same molecule, the “organ damage (organ morphology, organ index, H&E)” value (mice; 5.0 mg kg−1 i.p., 6, 12 and 24 h) was “did not cause organ damage”, the “concentration in various organs (ICP-MS)” value (mice; i.p., 6 h) was “mainly concentrated in the liver and kidney” and the “reductions of AST levels” value ([1]; 1 (5 mg/kg), time intervals 6, 12, 24 and 48 h after APAP) was 32.29–53.62%. The “decrease of serum ALT” value [1, 17] was 23.5%, the “decrease of serum AST” value [1, 17] was 25.2% and the “percentage of necrotic liver areas” value ([1]; APAP 400 mg kg−1 + 1 at 2.5 mg kg−1 i.p. once daily for five days) was 16.04%. The “percentage of necrotic liver areas” value ([1]; APAP 400 mg kg−1 + 1 at 5.0 mg kg−1 i.p. once daily for five days) was 8.99%, the “Nrf2 levels in the nucleus (liver) in comparison to the APAP group” value ([1]; mice, APAP + 1) was “significantly increased” and the “protein expression of Keap1 (liver)” value ([1]; mice, APAP + 1) was “remained basal”. For the same molecule, the “Nrf2 accumulation in the nucleus” value (Nrf2 [12]) was “induced Nrf2 accumulation in the nucleus”, the “effect on ROS elevation” value (LO2 cells [13]) was “no significant effect” and the “-TΔS (ITC)” value (Keap1 [14]; Keap1) was -1.64 kcal/mol. For the same molecule, the “stoichiometry N (ITC)” value (Keap1 [14]; Keap1) was 0.962 ± 0.026, the “ΔG (ITC)” value (Keap1 [14]; Keap1) was -8.39 kcal/mol and the “ΔH (ITC)” value (Keap1 [14]; Keap1) was -6.75 kcal/mol. For the same molecule, the Kd (Keap1 [14]; read-out: Kd (ITC), 200 μM of 1 titrated into Keap1 (20 μM), 25 °C) was 710 ± 790 nM, the “effect on mitochondrial dysfunction” value (LO2 cells [15]) was “no significant effect” and the Ki (Keap1 and Nrf2 binding) was 1030 nM. The “Nrf2 co-precipitated with Keap1” value (Keap1–Nrf2 interaction [16]) was “reduction of Nrf2 co-precipitated with Keap1”.
